Laboratory results: ChEMBL document CHEMBL4387704, “Design, synthesis and biological evaluation of novel isoindolinone derivatives as potent histone deacetylase inhibitors” (Eur J Med Chem, 2019)
The source made the active and inactive calls. No cut-off for these calls is given here.

What was measured:
CCRF-CEM = assay: Growth inhibition of human CCRF-CEM cells assessed as cell growth inhibition at 10 uM incubated for 48 hrs by sulforhodamine B assay; format: functional; settings: read-out: GI
SK-MEL-5 = assay: Growth inhibition of human SK-MEL-5 cells assessed as cell growth inhibition at 10 uM incubated for 48 hrs by sulforhodamine B assay; format: functional; settings: SK-MEL-5, 48 h, read-out: GI
Histone deacetylase 3 = Histone deacetylase 3 (Homo sapiens, UniProt O15379); assay: Inhibition of HDAC3 (unknown origin) using Fluor de Lys substrate by fluorescence assay relative to control
Chain of Histone deacetylase 3 (O15379 whole entry, canonical isoform): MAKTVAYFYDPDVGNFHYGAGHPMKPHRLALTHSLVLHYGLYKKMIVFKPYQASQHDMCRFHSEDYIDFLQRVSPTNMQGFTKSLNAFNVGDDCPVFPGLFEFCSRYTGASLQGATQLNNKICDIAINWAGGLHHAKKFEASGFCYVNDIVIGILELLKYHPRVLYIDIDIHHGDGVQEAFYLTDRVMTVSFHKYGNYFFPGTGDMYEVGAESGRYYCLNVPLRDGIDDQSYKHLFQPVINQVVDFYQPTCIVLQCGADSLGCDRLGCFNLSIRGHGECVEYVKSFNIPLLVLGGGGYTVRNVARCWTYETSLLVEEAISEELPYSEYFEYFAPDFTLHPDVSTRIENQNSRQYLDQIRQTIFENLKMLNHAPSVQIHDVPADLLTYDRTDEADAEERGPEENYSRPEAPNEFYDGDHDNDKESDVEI
Procedure, shortened: (§1)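 Recombinant HDAC isoform assays run by a contract lab. Compounds in DMSO, 10-dose IC50 mode, 3-fold serial dilution from 50 μM. Duplicate runs; IC50 from curve fitting.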

OVCAR-8 = assay: Growth inhibition of human OVCAR8 cells assessed as cell growth inhibition at 10 uM incubated for 48 hrs by sulforhodamine B assay; format: functional; settings: OVCAR-8, 48 h, read-out: GI
DU-145 = assay: Growth inhibition of human DU145 cells assessed as cell growth inhibition at 10 uM incubated for 48 hrs by sulforhodamine B assay; format: functional; settings: DU-145, 48 h, read-out: GI
ACHN = assay: Growth inhibition of human ACHN cells assessed as cell growth inhibition at 10 uM incubated for 48 hrs by sulforhodamine B assay; format: functional; settings: read-out: GI
HT-29 = assay: Growth inhibition of human HT-29 cells assessed as cell growth inhibition at 10 uM incubated for 48 hrs by sulforhodamine B assay; format: functional; settings: HT-29, 48 h, read-out: GI
Histone deacetylase 11 = Histone deacetylase 11 (Homo sapiens, UniProt Q96DB2); assay: Inhibition of HDAC11 (unknown origin) using Fluor de Lys substrate by fluorescence assay relative to control; procedure, shortened: as §1
Chain of Histone deacetylase 11 (Q96DB2 whole entry): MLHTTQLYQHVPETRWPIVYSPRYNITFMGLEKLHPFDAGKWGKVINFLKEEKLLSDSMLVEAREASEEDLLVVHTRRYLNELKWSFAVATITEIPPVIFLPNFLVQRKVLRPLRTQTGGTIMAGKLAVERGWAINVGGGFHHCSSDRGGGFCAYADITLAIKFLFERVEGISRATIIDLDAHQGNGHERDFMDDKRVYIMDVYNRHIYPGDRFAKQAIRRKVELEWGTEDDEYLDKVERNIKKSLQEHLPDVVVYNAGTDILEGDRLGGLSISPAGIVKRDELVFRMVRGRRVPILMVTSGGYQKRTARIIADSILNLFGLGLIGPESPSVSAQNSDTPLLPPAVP

[1] = AUC (0 to t) in Sprague-Dawley rat at 10 mg/kg, po by LC-MS/MS analysis; format: ADME, organism-based; settings: in vivo
[2] = Terminal half life in Sprague-Dawley rat at 10 mg/kg, po by LC-MS/MS analysis; format: ADME, organism-based; settings: in vivo, read-out: beta t1/2 (converted)
Procedure, shortened: (§2)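 Male SD rats (199-214 g), three per route, single dose 1 mg/kg iv or 10 mg/kg po. Jugular blood (~200 μL) into heparinized tubes at set times; plasma by centrifugation, protein precipitation with acetonitrile containing verapamil and glibenclamide; drug measured by LC-MS/MS.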

RXF 393 = assay: Growth inhibition of human RXF393 cells assessed as cell growth inhibition at 10 uM incubated for 48 hrs by sulforhodamine B assay; format: functional; settings: RXF 393, 48 h, read-out: GI
K562 = assay: Growth inhibition of human K562 cells assessed as cell growth inhibition at 10 uM incubated for 48 hrs by sulforhodamine B assay; format: functional; settings: K562, 48 h, read-out: GI
UO-31 = assay: Growth inhibition of human UO31 cells assessed as cell growth inhibition at 10 uM incubated for 48 hrs by sulforhodamine B assay; format: functional; settings: UO-31, 48 h, read-out: GI
[3] = Clearance in Sprague-Dawley rat at 1 mg/kg, iv by LC-MS/MS analysis; format: ADME, organism-based; settings: in vivo
Procedure, shortened: (§3)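 Male SD rats, 199-214 g, three per route. Single iv dose of 1 mg/kg or oral dose of 10 mg/kg. About 200 μL blood drawn from the jugular vein into heparinized tubes at set times, then spun to plasma. 30 μL plasma precipitated with CH3CN containing verapamil and glibenclamide as internal standards. Plasma drug level measured by LC-MS/MS.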

MCF7 = assay: Growth inhibition of human MCF7 cells assessed as cell growth inhibition at 10 uM incubated for 48 hrs by sulforhodamine B assay; format: functional; settings: MCF7, 48 h, read-out: GI
SF-268 = assay: Growth inhibition of human SF268 cells assessed as cell growth inhibition at 10 uM incubated for 48 hrs by sulforhodamine B assay; format: functional; settings: SF-268, 48 h, read-out: GI
SNB-19 = assay: Growth inhibition of human SNB19 cells assessed as cell growth inhibition at 10 uM incubated for 48 hrs by sulforhodamine B assay; format: functional; settings: SNB-19, 48 h, read-out: GI
MDA-MB-468 = assay: Growth inhibition of human MDA-MB-468 cells assessed as cell growth inhibition at 10 uM incubated for 48 hrs by sulforhodamine B assay; format: functional; settings: MDA-MB-468, 48 h, read-out: GI
[4] = Metabolic stability in human liver microsomes assessed as internal clearance at 1 uM preincubated for 10 mins followed by NADPH addition measured upto 60 mins by LC-MS/MS analysis; format: ADME, Microsome; settings: read-out: CLH
Procedure, shortened: (§4)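 Liver microsomes from male SD rat, dog or human at 0.5 mg/mL in 100 mM potassium phosphate pH 7.4 with 1 μM compound. Prewarmed 37 °C 10 min, started with 1 mM NADPH. Stopped at 0, 5, 10, 20, 40, 60 min with cold methanol containing glibenclamide internal standard; supernatant by LC–MS/MS; T1/2 and CLint derived.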

UACC-257 = assay: Growth inhibition of human UACC257 cells assessed as cell growth inhibition at 10 uM incubated for 48 hrs by sulforhodamine B assay; format: functional; settings: UACC-257, 48 h, read-out: GI
T47D = assay: Growth inhibition of human T47D cells assessed as cell growth inhibition at 10 uM incubated for 48 hrs by sulforhodamine B assay; format: functional; settings: read-out: GI
[5] = molecular target: Histone deacetylase 7 (Homo sapiens) (UniProt Q8WUI4); assay: Inhibition of HDAC7 (unknown origin) using Fluor de Lys substrate by fluorescence assay relative to control; procedure, shortened: as §1
Chain of Histone deacetylase 7 (Homo sapiens) (Q8WUI4 whole entry): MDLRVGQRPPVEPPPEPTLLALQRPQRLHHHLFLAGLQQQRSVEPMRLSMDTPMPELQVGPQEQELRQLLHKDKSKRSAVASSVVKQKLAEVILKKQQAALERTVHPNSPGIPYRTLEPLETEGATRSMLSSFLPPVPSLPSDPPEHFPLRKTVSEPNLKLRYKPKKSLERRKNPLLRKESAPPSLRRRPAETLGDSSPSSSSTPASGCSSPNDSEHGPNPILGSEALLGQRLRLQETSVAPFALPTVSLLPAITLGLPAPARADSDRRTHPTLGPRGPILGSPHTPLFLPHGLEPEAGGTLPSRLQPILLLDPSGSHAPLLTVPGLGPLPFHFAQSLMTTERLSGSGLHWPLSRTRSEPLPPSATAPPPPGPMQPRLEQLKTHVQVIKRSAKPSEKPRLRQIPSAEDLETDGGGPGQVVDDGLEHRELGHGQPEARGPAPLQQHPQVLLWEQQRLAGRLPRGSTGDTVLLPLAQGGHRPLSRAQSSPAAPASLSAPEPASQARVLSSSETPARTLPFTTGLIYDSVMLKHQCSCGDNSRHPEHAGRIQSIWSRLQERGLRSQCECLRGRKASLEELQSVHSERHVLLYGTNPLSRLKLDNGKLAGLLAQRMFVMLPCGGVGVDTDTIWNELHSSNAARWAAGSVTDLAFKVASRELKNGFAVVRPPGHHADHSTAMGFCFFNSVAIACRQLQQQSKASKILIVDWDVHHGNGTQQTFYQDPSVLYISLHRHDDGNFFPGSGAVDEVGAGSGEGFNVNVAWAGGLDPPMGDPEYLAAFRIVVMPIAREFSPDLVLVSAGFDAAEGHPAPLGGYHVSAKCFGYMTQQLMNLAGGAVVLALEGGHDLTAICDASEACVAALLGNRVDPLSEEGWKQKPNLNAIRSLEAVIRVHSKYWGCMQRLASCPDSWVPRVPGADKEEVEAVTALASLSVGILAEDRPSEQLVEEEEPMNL

[6] = Volume of distribution at steady state in Sprague-Dawley rat at 1 mg/kg, iv by LC-MS/MS analysis; format: ADME, organism-based; settings: in vivo, read-out: Vdss; procedure, shortened: as §2
NCI-H322M = assay: Growth inhibition of human NCI-H322M assessed as cell growth inhibition at 10 uM incubated for 48 hrs by sulforhodamine B assay; format: functional; settings: read-out: GI
IGROV-1 = assay: Growth inhibition of human IGROV1 cells assessed as cell growth inhibition at 10 uM incubated for 48 hrs by sulforhodamine B assay; format: functional; settings: IGROV-1, 48 h, read-out: GI
SN12C = assay: Growth inhibition of human SN12C cells assessed as cell growth inhibition at 10 uM incubated for 48 hrs by sulforhodamine B assay; format: functional; settings: read-out: GI
COLO 205 = assay: Growth inhibition of human COLO205 cells assessed as cell growth inhibition at 10 uM incubated for 48 hrs by sulforhodamine B assay; format: functional; settings: COLO 205, 48 h, read-out: GI
NCI-H226 = assay: Growth inhibition of human NCI-H226 assessed as cell growth inhibition at 10 uM incubated for 48 hrs by sulforhodamine B assay; format: functional; settings: NCI-H226, 48 h, read-out: GI
[7] = AUC (0 to infinity) in Sprague-Dawley rat at 1 mg/kg, iv by LC-MS/MS analysis; format: ADME, organism-based; set-up: dose 1 mg/kg, route intravenous, time infinity; settings: in vivo; procedure, shortened: as §3
[8] = Metabolic stability in dog liver microsomes assessed as half life at 1 uM preincubated for 10 mins followed by NADPH addition measured upto 60 mins by LC-MS/MS analysis; format: ADME, Canis lupus familiaris, Microsome; procedure, shortened: as §4
[9] = Metabolic stability in dog liver microsomes assessed as internal clearance at 1 uM preincubated for 10 mins followed by NADPH addition measured upto 60 mins by LC-MS/MS analysis; format: ADME, Canis lupus familiaris, Microsome; settings: read-out: CLH; procedure, shortened: as §4

Work on `Nc1cc(F)ccc1NC(=O)c1ccc(CNC(=O)/C=C2\NC(=O)c3ccccc32)cc1` yielded an inhibition of growth at 10 µM (CCRF-CEM) of 84.5%, an inhibition of growth at 10 µM (SK-MEL-5) of 34.7% and an IC50 (Histone deacetylase 3) of 112 nM. The inhibition of growth at 10 µM (OVCAR-8) was 55.9%, the inhibition of growth at 10 µM (DU-145) was 13% and the inhibition of growth at 10 µM (ACHN) was 15%. For the same compound, the inhibition of growth at 10 µM (HT-29) was 40.4%, the IC50 (Histone deacetylase 11) was 632 nM and the AUC(0-t) [1] was 1710 ng·h/mL. For the same compound, the half-life [2] was 1.3 h, the inhibition of growth at 10 µM (RXF 393) was 17.5% and the inhibition of growth at 10 µM (K562) was 61.6%. For the same compound, the inhibition of growth at 10 µM (UO-31) was 50.1%, the clearance [3] was 21.3 mL/min/kg and the inhibition of growth at 10 µM (MCF7) was 35.5%. For the same compound, the inhibition of growth at 10 µM (SF-268) was 36%, the inhibition of growth at 10 µM (SNB-19) was 13.6% and the inhibition of growth at 10 µM (MDA-MB-468) was 9.71%. It also gave a microsomal CLint at 1 µM [4] of 4.8 µL/min/mg, an inhibition of growth at 10 µM (UACC-257) of 36.6% and an inhibition of growth at 10 µM (T47D) of 58.2%. The inhibition [5] was “inactive”, the Vd [6] was 0.493 L/kg and the inhibition of growth at 10 µM (NCI-H322M) was 14.2%. It also gave an inhibition of growth at 10 µM (IGROV-1) of 22.8%, an inhibition of growth at 10 µM (SN12C) of 30.8% and an inhibition of growth at 10 µM (COLO 205) of 27.8%. It also gave an inhibition of growth at 10 µM (NCI-H226) of 30.2%, an AUC(0-inf) [7] of 784 ng·h/mL and a half-life at 1 µM [8] of 3.35 h. For the same compound, the microsomal CLint at 1 µM [9] was 6.92 µL/min/mg.
